Compound activity: PubChem, several laboratories
A selection: hits, their analogues and other compounds. The true share with any hit is near 2.3%.
GalR3 antagonist – GalR3 antagonists in HEK293 cells, primary screen, cell-based, fluorescence readout; Galanin receptor type 3 (Homo sapiens), O60755; HEK293 GalR3-CNG cAMP membrane potential fluorescence; galR3 body fused to GalR1 C-terminus; inhibition, % at 3 µM; 360,000 tested, 0.44% active;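 active means inhibition above the screen-wide average plus 3 SD, cut at about 13% in these data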;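 further: forskolin and galanin both at EC90 stimulate the cells; cAMP rise reported by CNG channel membrane potential dye signal; 0% = forskolin plus galanin with DMSO and 100% = forskolin alone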
CHT PAM – CHT positive allosteric modulators, primary screen, cell-based, membrane potential dye, choline EC20 | High affinity choline transporter 1 (Homo sapiens), Q9GZV3 | CHT-expressing cells; active compounds read high; LV-AA mutant CHT in HEK293 cells | B-score at 10 µM | 310,000 tested, 0.49% active;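 active means initial fluorescence not abnormally high and integrated response B-score, plate-corrected, over 3 SD above library mean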
Target sequence (Q9GZV3 whole entry, looked up): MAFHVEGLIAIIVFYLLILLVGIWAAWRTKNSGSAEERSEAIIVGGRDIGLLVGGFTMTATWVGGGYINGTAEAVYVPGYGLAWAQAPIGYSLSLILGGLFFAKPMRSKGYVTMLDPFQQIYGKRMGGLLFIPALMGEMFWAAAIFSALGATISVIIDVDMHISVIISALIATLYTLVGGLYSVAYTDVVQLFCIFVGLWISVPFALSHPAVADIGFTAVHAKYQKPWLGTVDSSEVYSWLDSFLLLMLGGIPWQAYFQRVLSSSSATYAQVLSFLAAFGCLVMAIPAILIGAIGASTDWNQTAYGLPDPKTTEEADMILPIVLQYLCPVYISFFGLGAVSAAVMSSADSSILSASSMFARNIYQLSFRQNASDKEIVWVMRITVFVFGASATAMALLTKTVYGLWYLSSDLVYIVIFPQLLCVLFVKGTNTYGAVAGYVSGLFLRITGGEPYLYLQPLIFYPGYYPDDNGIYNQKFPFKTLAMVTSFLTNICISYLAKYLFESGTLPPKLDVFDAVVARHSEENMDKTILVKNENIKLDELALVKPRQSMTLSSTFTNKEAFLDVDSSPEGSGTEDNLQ
NR2F2 inh – NR2F2 transcriptional activity inhibitors, primary screen, cell-based, luciferase reporter, HEK293T, luminescence. COUP transcription factor 2 (Homo sapiens), P24468. HEK293T NGFI-A luciferase reporter. inhibition, % at 8.6 µM. 370,000 tested, 0.7% active. AID 686940, 2013;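 active means inhibition above a per-plate cutoff, mean inhibition of test wells between control levels plus 3 SD, cut at about 38% in these data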;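 further: cells cotransfected with COUP-TFII expression vector driving the NGFI-A reporter; 0% = median of COUP-TF2 test wells and 100% = reporter-only cells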
NR2E3 ag-1 – inhibitors of NR2E3-RetCOR corepressor binding, primary screen, NR2E3 agonist project, biochemical, TR-FRET, GST-NR2E3, biotin-RetCOR | inhibition of corepressor binding, % at 4.78 µM | Photoreceptor-specific nuclear receptor (Homo sapiens), Q9Y5X4 | 320,000 tested, 0.12% active | 1536-well;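 active means percent inhibition above the cutoff of mean plus 3 SD of all tested compounds, set per screening campaign, cut at about 20% in these data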;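 further: 0% = DMSO wells and 100% = biotin wells as full block of FRET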
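Test system – NR2E3–RetCOR corepressor complex · Quantity – NR2E3 fusion 1.35 nM · Buffer or medium – Tris pH 7.5 · Incubation – Compound–protein incubation for 5 h at 4 °C · Technique – TR-FRET, Eu(K)-anti-GST donor, streptavidin-D2 acceptor, ex 340, em 617/671 nm · Evaluation – percent inhibition of 671/617 nm emission ratio versus biotin and DMSO controls · Plate – 1536-well format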
NR2E3 ag-2 – NR2E3 agonists in two-hybrid cells, primary screen, cell-based, luminescence, CHO-S, Gal4-NCOR/VP16-NR2E3 | Photoreceptor-specific nuclear receptor (Homo sapiens), Q9Y5X4 | luciferase | inhibition of corepressor binding, % at 3.98 µM | 360,000 tested, 0.35% active;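 active means inhibition above the mean of all tested compounds plus 3 SD, cut at about 70% in these data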;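 further: 0% = DMSO with NR2E3 transfected cells and 100% = cells lacking NR2E3 construct; higher means lower luciferase signal from less NR2E3 corepressor binding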
CHT inh – inhibitors of human choline transporter CHT; High affinity choline transporter 1 (Homo sapiens), Q9GZV3; CHT-expressing cells, membrane potential dye, choline response; active compounds read low; B-score at 10 µM; 310,000 tested, 0.86% active;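 active means B-score over 3 SD under the library average, and starting fluorescence ratio not unusually high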;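 further: choline stimulus applied at its EC90 after an EC20 pre-addition; B-score computed on integrated fluorescence ratio after choline addition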
NR2E3 ag confirm – NR2E3 agonist confirmation in cells, cell-based, luminescence, CHO-S two-hybrid; AID 624378, 2012; CHO-S mammalian two-hybrid NR2E3-NCOR, luciferase luminescence; shares compounds with NR2E3 ag-2; 2,300 tested, 51% active; inhibition, % at 3.98 µM;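 active means average inhibition above a cutoff equal to the mean inhibition of all tested compounds plus one SD, cut at about 70% in these data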;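 further: 0% = DMSO in NR2E3 cells and 100% = DMSO in cells lacking NR2E3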
VP16 counter – GAL4-VP16 reporter modulators, confirmation, counter-screen for NR2E3 agonist project, cell-based, luminescence, CHO-S, high throughput; shares compounds with NR2E3 ag-2; CHO-S GAL4-VP16 luciferase reporter; inhibition, % at 3.98 µM; 2,300 tested, 29% active; AID 624379, 2012;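 active means mean inhibition above a cutoff equal to the average over all tested compounds plus one standard deviation, cut at about 70% in these data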;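 further: luciferase from a UAS reporter driven by GAL4-VP16 transactivation; 0% = DMSO with VP16-transfected cells and 100% = DMSO with cells lacking VP16; higher means less reporter light so more repression of VP16 activity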
Numbers without * were called inactive; i = inactive; x = no result shown.

SMILES	GalR3 antagonist	CHT PAM	NR2F2 inh	NR2E3 ag-1	NR2E3 ag-2	CHT inh	NR2E3 ag confirm	VP16 counter
Cc1ccc2nc(NC(=O)C3CCN(c4ncnc5sc(C)c(C)c45)CC3)sc2c1	x	i	x	2	-40	i	x	x
COc1ccc(-c2c(Cc3ccccc3)nc(NC(=O)c3ccccc3F)n2C)cc1	x	x	3	x	x	x	x	x
COc1cccc2sc(Nc3nc(-c4ccccn4)cs3)nc12	x	i	x	2	97*	i	100*	-25
CC(C)CC(=O)NC(=S)Nc1ccc(N2CCN(C(=O)c3cccs3)CC2)cc1	-7	i	16	0	65	i	85*	68
COc1ccccc1CNC(=O)CSc1nc(N)c(C#N)c(-c2cccs2)c1C#N	-7	i	15	-1	0	i	x	x
COc1ccc([C@@H]2C[C@H]3[C@@H](CN2S(=O)(=O)c2ccccc2)C(=O)C[C@@H](c2cccc(Cl)c2)N3S(=O)(=O)c2ccc(C)cc2)cc1	x	x	x	x	62	x	72*	55
CCCc1ccc(Oc2cn[nH]c2-c2ccc(O)c(C)c2O)cc1	2	i	8	2	49	i	61	58
COC(=O)[C@]12C[C@H](CC(=O)NCCc3ccccc3OC)C(=O)N(Cc3cccc4ccccc34)C1=C[C@H](C1CCCC1)O[C@@H]2C	x	x	8	x	x	x	x	x
CC1c2cc3c(cc2CCN1C(=O)c1ccc(C(F)(F)F)cc1)OCCCO3 (stereo not given)	1	i	3	-2	59	i	21	39
COc1ccc(NS(=O)(=O)c2ccc(N3CCCC3)c(N)c2)cc1	-12	i	22	-1	89*	i	77*	72*
c1coc(CN(Cc2ccco2)c2ncnc3c2oc2ccccc23)c1	x	i	x	0	68	i	77*	60
C/C(=N\NC(=S)NCCc1ccccc1)c1ccc(O)cc1O	-8	i	-2	0	78*	i	-17	8
CCc1cccc(CC)c1NC(=S)NCCc1c(C)[nH]c2ccc(C)cc12	0	i	11	4	71*	i	19	6
O=C(CSc1nnc(-c2cnccn2)n1-c1ccccc1)Nc1ccc2cn[nH]c2c1	x	x	-15	x	x	x	x	x
O=C(CCNS(=O)(=O)c1ccc(OC(F)(F)F)cc1)N1CCN(C/C=C/c2ccccc2)CC1	-3	i	25	3	55	i	56	45
COc1ccc(C2CCc3cc4c(cc3C2=NO)OCO4)cc1OC (stereo not given)	-2	x	-6	x	67	x	39	44
COC(=O)[C@]1(CNS(=O)(=O)C2CC2)CC(=O)N(C)[C@@H]1c1ccccc1	x	x	-21	x	x	x	x	x
CC(C)NC(=O)N[C@@H]1C[C@@H]2O[C@@H](CO)CC[C@@H]2O[C@@H]1CCc1ccc(-c2ccccc2F)cc1	x	x	-1	x	x	x	x	x
COP(=O)(CC(=O)OC(C)(C)C)C(CC(C)C)NC(=O)OCc1ccccc1 (stereo not given)	x	x	4	x	x	x	x	x
COC(=O)c1ccccc1NC1=C/C(=N\S(=O)(=O)c2ccc(C(=O)O)cc2)c2ccccc2C1=O	x	i	x	4	10	i	x	x
COc1ccc(CNC(=O)COc2cc(O)c3c(c2)OC(C)(C)CC3=O)cc1	2	i	19	0	4	i	x	x
CCN(CC)S(=O)(=O)c1cccc(C(=O)Nc2cc(C)cc(C)c2)c1	-3	i	-2	5	-15	i	x	x
CCC(=O)Nc1c(C(=O)Nc2cccc(OC)c2)oc2ccccc12	-3	i	-39	0	-7	i	x	x
CCN1CCN(CCNC(=O)c2ccc(/C=C3\Sc4ccccc4N(Cc4ccccc4F)C3=O)cc2)CC1	7	i	-1	1	48	i	-11	35
Cc1cc(CN(C)C(=O)CC2C(=O)NCCN2Cc2ccc(-c3ccccc3)cc2)on1 (stereo not given)	2	i	0	1	32	i	x	x
SMILES	GalR3 antagonist	CHT PAM	NR2F2 inh	NR2E3 ag-1	NR2E3 ag-2	CHT inh	NR2E3 ag confirm	VP16 counter
Nc1nc2ccccc2cc1C(=O)NCCCCc1ccccc1	x	x	x	x	96*	x	97*	90*
O=C(CN1CCCc2ccccc21)NCc1ccccc1F	x	x	0	x	x	x	x	x
C[C@H]1[C@@H](OC(=O)Nc2cc(Cl)ccc2Cl)CC[C@@]23CCCN2C(=O)CCC[C@@H]13	x	x	0	x	x	x	x	x
COc1ccc(CCNC(=O)c2cnn(-c3ccccc3)c2N)cc1OC	x	x	-1	x	x	x	x	x
CCC(C(=O)NCCC(C)C)n1ccc2cc(S(=O)(=O)N3CCCCC3)ccc21 (stereo not given)	x	i	x	-1	60	i	49	47
Cc1ccc(NC(=O)Cn2c(=O)oc3cc(S(=O)(=O)N4CCC(C)CC4)ccc32)cc1C	1	i	31	0	48	i	50	53
COc1ccccc1CNS(=O)(=O)c1ccc(-c2cnc(C3CC3)o2)cc1	7	i	3	2	53	i	29	41
C(=N\Nc1nncc2ccccc12)/c1ccccc1	-1	i	-12	1	-112	i	x	x
Cc1cccc(/C=C(\c2nc3ccccc3[nH]2)S(=O)(=O)c2ccccc2)c1	11	x	33	x	43	x	x	x
CCOC(=O)c1c(C)[nH]c(C(=O)C(C)OC(=O)c2cccc(OCc3c(C)noc3C)c2)c1C (stereo not given)	1	i	12	-2	76*	i	83*	64
FC(F)(F)c1ccccc1-n1c(-c2ccco2)n[nH]c1=S	-8	i	32	0	63	i	20	3
Cc1ccccc1N1CCN(S(=O)(=O)c2ccc3c(c2)oc(=O)n3C)CC1	x	x	-2	x	x	x	x	x
COc1ccc(NC(=O)/C(Cl)=C(/Cl)S(=O)Cc2ccc(Cl)cc2)cn1 (stereo not given)	35*	x	66*	x	87*	x	99*	34
CC(C)C[C@H](NC(C)(C)C(=O)NC1CCCCC1)C(=O)NCC(c1ccccc1)c1ccccc1	x	x	21	x	x	x	x	x
COC(=O)[C@]12C[C@H](CC(=O)NCc3ccc(OC)c(OC)c3)C(=O)N(Cc3ccc(Cl)cc3Cl)C1=C[C@H](C(C)(C)C)O[C@@H]2C	x	x	4	x	x	x	x	x
C#CCCN([C@@H](CC(C)C)C(=O)OC)S(=O)(=O)c1ccccc1Br	x	x	2	x	x	x	x	x
